Activity calls are given as the source filed them. The calls are words filed in the database; no cut-off is given here.
Assays:
MDA-MB-435 [1] = assay: Induction of DNA damage in human MDA-MB-435 cells assessed as phosphorylation of H2AX at Ser139 at 10 uM after 12 hrs by Western blotting analysis; type: functional, cell-based
Procedure, shortened: (§1)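 Treated MDA-MB-435 cells lysed in ice-cold Tris-HCl pH 7.4 buffer with Triton, phosphatase and protease inhibitors. Lysates clarified, boiled in SDS loading buffer, run on 8-12% SDS-PAGE and blotted. Membranes blocked in 5% skim milk, probed with primary antibodies, then peroxidase secondaries with ECL detection. β-actin as loading control.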

MDA-MB-435 [2] = assay: Induction of DNA damage in human MDA-MB-435 cells assessed as phosphorylation of ATM at Ser1981 at 10 uM after 12 hrs by Western blotting analysis; type: functional, cell-based; procedure, shortened: as §1
MDA-MB-435 [3] = assay: Induction of DNA damage in human MDA-MB-435 cells assessed as phosphorylation of p53 at Ser15 at 10 uM after 12 hrs by Western blotting analysis; type: functional, cell-based; procedure, shortened: as §1
Calf thymus DNA [4] = assay: Induction of DNA intercalation activity of calf thymus DNA topoisomerase 1 assessed as unwinding of pBR322 DNA at 100 uM after 30 mins by Agarose gel electrophoresis; type: nucleic-acid assay; settings: Bos taurus
Procedure, shortened: (§2)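 Relaxed pBR322 made by treating supercoiled plasmid with excess Topo I (10 units), then proteinase K digestion at 37 °C, phenol-chloroform extraction and ethanol precipitation. Relaxed DNA incubated with compound at 37 °C for 30 min; stopped with gel loading buffer. Run on 1% agarose, TAE, 5 V/cm for 2 h; stained with ethidium bromide 0.5 µg/mL, viewed under UV.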

Bos taurus = organism: Bos taurus; assay: Inhibition of calf thymus DNA topoisomerase 1-mediated relaxation of supercoiled pBR322 DNA at 100 uM after 30 mins by Agarose gel electrophoresis
Procedure, shortened: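 Relaxation assay with 0.5 µg supercoiled pBR322 and 1 unit calf thymus Topo I, 20 µL. Buffer: 10 mM Tris–HCl pH 7.9, 150 mM NaCl, 0.1% BSA, 1 mM spermidine, 5% glycerol. Incubated 37 °C for 30 min; stopped with sarcosyl stop solution. 1% agarose gel, 5 V/cm, 2 h, TAE; ethidium bromide stain (0.5 µg/mL), UV. DMSO stocks. At least duplicate.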

[5] = biological target: DNA topoisomerase 2-alpha (Homo sapiens) (UniProt P11388); assay: Inhibition of recombinant human DNA topoisomerase 2-alpha-mediated relaxation of supercoiled pBR322 DNA at 100 uM after 30 mins by Agarose gel electrophoresis
Procedure, shortened: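 Relaxation assay with 0.5 µg supercoiled pBR322 and 1 unit recombinant human Topo IIα, 20 µL. Incubated 30 min at 30 °C; stopped with 7 mM EDTA. 1% agarose gel, 5 V/cm, 2 h, TAE; ethidium bromide stain, UV. DMSO stocks. At least duplicate.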

[6] = biological target: DNA topoisomerase 2-alpha (Homo sapiens) (UniProt P11388); assay: Inhibition of recombinant human DNA topoisomerase 2-alpha assessed as supression of kDNA decatenation at 100 uM after 30 mins by agarose gel electrophoresis
Procedure, shortened: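 ATP-dependent decatenation assay: 0.20 µg kDNA with 2 units Topo IIα at 37 °C for 30 min, 20 µL. Buffer: 50 mM Tris pH 8.0, KCl, 10 mM MgCl₂, 0.5 mM ATP, 0.5 mM DTT, 30 µg/mL BSA. Stopped with 10% SDS. Agarose gel scored for kDNA versus released minicircles.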

MDA-MB-435 [7] = assay: Cytotoxicity against human MDA-MB-435 cells assessed as growth inhibition at 100 uM after 72 hrs by MTT assay
LNCaP = assay: Cytotoxicity against human LNCAP cells assessed as growth inhibition after 72 hrs by MTT assay; type: functional, cell-based
Procedure, shortened: (§3)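 MTT assay: cells treated in triplicate with a range of concentrations for 72 h at 37 °C, 5% CO2. Medium replaced, MTT (5 mg/mL) added for 4 h, then SDS/isobutanol/HCl solubiliser overnight. Absorbance read at 590 nm. Inhibition calculated against control and blank wells; IC50 is concentration giving 50% growth inhibition; three independent experiments.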

A549 = assay: Cytotoxicity against human A549 cells assessed as growth inhibition after 72 hrs by MTT assay; type: functional, cell-based; procedure, shortened: as §3
MDA-MB-435 [8] = assay: Cytotoxicity against human MDA-MB-435 cells assessed as growth inhibition after 72 hrs by MTT assay; type: functional, cell-based; procedure, shortened: as §3
Calf thymus DNA [9] = assay: Induction of DNA intercalation activity of calf thymus DNA topoisomerase 1 assessed as unwinding of pBR322 DNA at 10 ug/ml after 30 mins by Agarose gel electrophoresis; type: nucleic-acid assay; settings: Bos taurus; procedure, shortened: as §2
Calf thymus DNA [10] = assay: Induction of DNA intercalation activity of calf thymus DNA topoisomerase 1 assessed as unwinding of pBR322 DNA at 2 ug/ml after 30 mins by Agarose gel electrophoresis; type: nucleic-acid assay; settings: Bos taurus; procedure, shortened: as §2

DNA topoisomerase 2-alpha (Homo sapiens), sequence (P11388 whole entry): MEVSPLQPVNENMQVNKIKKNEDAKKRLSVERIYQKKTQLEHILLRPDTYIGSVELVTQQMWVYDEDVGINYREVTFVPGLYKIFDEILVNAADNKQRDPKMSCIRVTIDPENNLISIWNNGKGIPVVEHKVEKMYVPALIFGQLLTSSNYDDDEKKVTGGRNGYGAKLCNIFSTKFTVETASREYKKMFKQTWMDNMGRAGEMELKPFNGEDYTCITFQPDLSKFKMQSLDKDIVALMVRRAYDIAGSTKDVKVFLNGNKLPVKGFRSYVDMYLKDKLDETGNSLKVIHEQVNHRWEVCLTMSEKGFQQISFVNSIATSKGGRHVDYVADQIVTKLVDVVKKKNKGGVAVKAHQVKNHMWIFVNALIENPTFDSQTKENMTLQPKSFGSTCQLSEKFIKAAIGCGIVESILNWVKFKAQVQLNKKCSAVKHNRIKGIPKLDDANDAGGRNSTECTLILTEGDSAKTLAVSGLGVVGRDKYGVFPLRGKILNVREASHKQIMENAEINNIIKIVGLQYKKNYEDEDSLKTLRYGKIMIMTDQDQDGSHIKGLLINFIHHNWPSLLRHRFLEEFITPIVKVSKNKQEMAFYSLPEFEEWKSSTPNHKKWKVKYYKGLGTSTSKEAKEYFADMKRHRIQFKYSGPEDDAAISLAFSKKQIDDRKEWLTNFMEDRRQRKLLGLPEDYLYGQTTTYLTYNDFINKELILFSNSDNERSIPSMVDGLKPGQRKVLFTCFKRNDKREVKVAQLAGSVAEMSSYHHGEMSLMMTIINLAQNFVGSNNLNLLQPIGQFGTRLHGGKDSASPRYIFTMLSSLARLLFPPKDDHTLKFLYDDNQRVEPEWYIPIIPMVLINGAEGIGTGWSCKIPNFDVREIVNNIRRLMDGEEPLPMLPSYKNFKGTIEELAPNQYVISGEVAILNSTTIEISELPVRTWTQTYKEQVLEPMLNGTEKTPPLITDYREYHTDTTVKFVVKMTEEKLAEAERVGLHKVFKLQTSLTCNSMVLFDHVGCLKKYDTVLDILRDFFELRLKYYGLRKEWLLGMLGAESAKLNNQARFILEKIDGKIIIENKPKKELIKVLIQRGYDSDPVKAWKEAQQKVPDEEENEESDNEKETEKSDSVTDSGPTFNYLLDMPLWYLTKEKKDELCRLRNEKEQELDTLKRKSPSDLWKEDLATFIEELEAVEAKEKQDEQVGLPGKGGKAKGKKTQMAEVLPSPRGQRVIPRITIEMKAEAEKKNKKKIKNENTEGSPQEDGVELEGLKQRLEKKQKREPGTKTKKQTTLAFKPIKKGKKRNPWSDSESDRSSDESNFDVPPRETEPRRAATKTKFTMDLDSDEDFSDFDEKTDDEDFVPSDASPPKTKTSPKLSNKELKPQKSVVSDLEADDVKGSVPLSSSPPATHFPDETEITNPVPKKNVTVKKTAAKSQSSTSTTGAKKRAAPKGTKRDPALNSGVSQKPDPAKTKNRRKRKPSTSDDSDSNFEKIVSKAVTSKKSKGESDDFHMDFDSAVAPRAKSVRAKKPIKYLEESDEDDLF

Compound	inhibition (Bos taurus)	inhibition [5]	inhibition [6]	other results
COc1cc([C@@H]2c3cc4c(cc3[C@@H](O[C@@H]3O[C@@H]5CO[C@@H](C)O[C@H]5[C@H](O)[C@H]3O)[C@H]3COC(=O)[C@H]23)OCO4)cc(OC)c1O				Activity (MDA-MB-435 [1]): Active; Activity (MDA-MB-435 [2]): Active; Activity (MDA-MB-435 [3]): Active
CC[C@@]1(O)C(=O)OCc2c1cc1n(c2=O)Cc2cc3c(O)cccc3nc2-1	Active			Activity (Calf thymus DNA [4]): inactive
COc1ccc(-c2ccc(-c3ccc(O)cc3)c(OC)c2OC)cc1OC	inactive	inactive	inactive	
COc1ccc(-c2ccc(-c3ccc(OC)c(OC)c3)c(OC)c2)cc1	inactive	inactive	inactive	Activity (MDA-MB-435 [7]): inactive
COc1ccc(-c2ccc(-c3ccc(O)cc3)cc2)cc1OC	inactive	inactive	inactive	
Oc1ccc(-c2ccc(-c3ccc(O)c(O)c3)c(O)c2)cc1	inactive		Active	growth inhibition (GI) (LNCaP): Active; growth inhibition (GI) (A549): Active; growth inhibition (GI) (MDA-MB-435 [8]): Active
CC[N+](C)(CC)CCC[n+]1c(-c2ccccc2)c2cc(N)ccc2c2ccc(N)cc21				Activity (Calf thymus DNA [9]): Active
Oc1ccc(-c2cc(O)c(-c3ccc(O)c(O)c3)c(O)c2)cc1	Active		Active	growth inhibition (GI) (LNCaP): Active; growth inhibition (GI) (A549): Active; growth inhibition (GI) (MDA-MB-435 [8]): Active
Oc1ccc(-c2ccc(-c3ccc(O)c(O)c3)c(O)c2O)cc1	inactive		Active	growth inhibition (GI) (LNCaP): Active; growth inhibition (GI) (A549): Active; growth inhibition (GI) (MDA-MB-435 [8]): Active
CC[n+]1c(-c2ccccc2)c2cc(N)ccc2c2ccc(N)cc21				Activity (Calf thymus DNA [10]): Active
COc1ccc(-c2cc(OC)c(-c3ccc(OC)c(OC)c3)c(OC)c2)cc1	inactive	inactive	inactive	Activity (MDA-MB-435 [7]): inactive
